Test results from ChEMBL document CHEMBL4813921, “Optimization of WZ4003 as NUAK inhibitors against human colorectal cancer” (Eur J Med Chem, 2021).
Active and inactive are the calls of the source. The rule behind the calls is not given here.

Columns and labels:
[1] = molecular target: T1, NUAK family SNF1-like kinase 2 (Homo sapiens) (UniProt Q9H093); assay: Inhibition of NUAK2 (unknown origin) at 10 uM using CHKtide as substrate in presence of ATP measured after 60 mins by ADP-Glo assay
T1 sequence (whole entry): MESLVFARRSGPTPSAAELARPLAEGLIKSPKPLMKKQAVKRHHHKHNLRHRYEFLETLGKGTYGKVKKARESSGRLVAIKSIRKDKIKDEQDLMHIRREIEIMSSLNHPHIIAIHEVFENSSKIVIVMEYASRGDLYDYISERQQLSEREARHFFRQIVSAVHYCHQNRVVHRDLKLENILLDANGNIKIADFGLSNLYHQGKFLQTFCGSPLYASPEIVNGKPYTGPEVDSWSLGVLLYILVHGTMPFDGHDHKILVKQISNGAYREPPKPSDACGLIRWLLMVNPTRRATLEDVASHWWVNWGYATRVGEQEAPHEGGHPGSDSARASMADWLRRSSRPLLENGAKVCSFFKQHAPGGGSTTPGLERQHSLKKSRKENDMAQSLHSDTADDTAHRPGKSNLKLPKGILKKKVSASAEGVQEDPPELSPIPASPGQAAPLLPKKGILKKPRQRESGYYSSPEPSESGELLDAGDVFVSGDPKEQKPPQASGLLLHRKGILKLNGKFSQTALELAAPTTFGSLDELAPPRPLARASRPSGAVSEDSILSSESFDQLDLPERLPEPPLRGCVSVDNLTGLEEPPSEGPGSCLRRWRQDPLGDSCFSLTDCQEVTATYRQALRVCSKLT

U2OS [2] = assay: Antiproliferative activity against human U2OS cells assessed as reduction in cell viability at 10 uM measured after 1 to 5 days by MTT assay; format: functional; conditions: time 1-5 day
Procedure, shortened: (§1)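 MTT viability read daily over 1–5 days of exposure to 10 μM compound; mean ± SD, n = 3.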

HCT-116 [3] = assay: Antiproliferative activity against human HCT-116 cells assessed as reduction in cell viability at 10 uM measured after 1 to 5 days by MTT assay relative to control; format: functional, cell-based; conditions: time 1-5 day; procedure, shortened: as §1
SW480 [4] = assay: Antiproliferative activity against human SW480 cells assessed as reduction in cell viability at 10 uM measured after 1 to 5 days by MTT assay relative to control; format: functional, cell-based; conditions: time 1-5 day; procedure, shortened: as §1
U2OS [5] = assay: Inhibition of colony formation in human U2OS cells measured after 14 days by crystal violet staining based microcopic analysis; format: functional, cell-based; conditions: dose 0.5-2 µM, time 14.0 day
Procedure, shortened: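 Clonogenic assay with 14-day exposure to a range of compound concentrations; colonies stained with crystal violet and imaged by microscopy; compared with untreated cells.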

HCT-116 [6] = assay: Antiproliferative activity against human HCT-116 cells at 2.5 to 10 uM measured after 48 hrs by EdU staining based assay; format: functional, cell-based; conditions: dose 2.5-10 µM
Procedure, shortened: (§2)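 Cells exposed to a range of compound concentrations for 48 h, then EdU click-chemistry staining with DAPI counterstain. Confocal high-content imaging; DAPI-positive nuclei counted as total and EdU-positive as proliferating.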

SW480 [7] = assay: Antiproliferative activity against human SW480 cells at 2.5 to 10 uM measured after 48 hrs by EdU staining based assay; format: functional, cell-based; conditions: dose 2.5-10 µM; procedure, shortened: as §2
HCT-116 [8] = assay: Induction of cell cycle arrest in human HCT-116 cells assessed as increase in accumulation at G2/M phase at 10 uM measured after 48 hrs by PI/RNaseA staining based flow cytometry assay; format: functional
HCT-116 [9] = assay: Induction of cell cycle arrest in human HCT-116 cells assessed as reduction in accumulation at G1 phase at 10 uM measured after 48 hrs by PI/RNaseA staining based flow cytometry assay; format: functional
SW480 [10] = assay: Induction of cell cycle arrest in human SW480 cells assessed as reduction in accumulation at S phase at 10 uM measured after 48 hrs by PI/RNaseA staining based flow cytometry assay; format: functional
SW480 [11] = assay: Induction of ROS generation in human SW480 cells at 10 uM measured after 48 hrs by DCFH-DA staining based flow cytometry method; format: functional, cell-based
Procedure, shortened: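 Cells treated at 10 μM for 48 h, ROS measured by flow cytometry. Fluorescence intensity expressed relative to vehicle-treated controls; mean ± SEM from 3 independent experiments.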

U2OS [12] = assay: Induction of apoptosis in human U2OS cells assessed as viable cells at 10 uM measured after 48 hrs by Annexin V-FITC/PI staining based flow cytometry method (reference value: 95.5%); format: functional; conditions: read-out: Activity
U2OS [13] = assay: Induction of apoptosis in human U2OS cells assessed as early apoptotic cells at 10 uM measured after 48 hrs by Annexin V-FITC/PI staining based flow cytometry method (reference value: 2.8%); format: functional
HCT-116 [14] = assay: Induction of apoptosis in human HCT-116 cells assessed as viable cells at 10 uM measured after 48 hrs by Annexin V-FITC/PI staining based flow cytometry method (reference value: 95.4%); format: functional; conditions: read-out: Activity
HCT-116 [15] = assay: Induction of apoptosis in human HCT-116 cells assessed as late apoptotic cells at 10 uM measured after 48 hrs by Annexin V-FITC/PI staining based flow cytometry method (reference value: 1.6%); format: functional
SW480 [16] = assay: Induction of apoptosis in human SW480 cells assessed as viable cells at 10 uM measured after 48 hrs by Annexin V-FITC/PI staining based flow cytometry method (reference value: 93.2%); format: functional; conditions: read-out: Activity
SW480 [17] = assay: Induction of apoptosis in human SW480 cells assessed as late apoptotic cells at 10 uM measured after 48 hrs by Annexin V-FITC/PI staining based flow cytometry method (reference value: 2.8%); format: functional
SW480 [18] = assay: Induction of apoptosis in human SW480 cells assessed as necrotic cells at 10 uM measured after 48 hrs by Annexin V-FITC/PI staining based flow cytometry method (reference value: 1.4%); format: functional
SW480 [19] = assay: Antitumour activity against human SW480 cells xenografted in Balb/c-nu/nu mouse assessed as inhibition of tumour volume at 10 to 20 mg/kg, ip administered every 2 days for 18 days; format: functional, organism-based; conditions: dose 10-20 mg/kg, time 18.0 day
Procedure, shortened: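 SW480 xenografts in nude mice, randomized at 100 mm3 tumour volume into four groups of six. Dosed ip at 10 or 20 mg/kg every two days for 18 days, with vehicle group. Tumour volume and body weight recorded every two days; tumours weighed at end; means ± SD (n = 6).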

[20] = Toxicity against BALB/c-nu/nu mouse xenografted with human SW480 cells assessed as morphological changes in heart at 10 to 20 mg/kg, ip administered every 2 days for 18 days by H and E staining based analysis; format: organism-based; conditions: in vivo, 432 h, dose 10-20 mg/kg, time 18 day
Procedure, shortened: (§3)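 After 18 days of ip dosing every two days in SW480-xenografted nude mice, heart, liver, spleen, lung and kidney harvested, sectioned, HE-stained, examined at ×400.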

[21] = Toxicity against BALB/c-nu/nu mouse xenografted with human SW480 cells assessed as morphological changes in liver at 10 to 20 mg/kg, ip administered every 2 days for 18 days by H and E staining based analysis; format: organism-based; conditions: in vivo, 432 h, dose 10-20 mg/kg, time 18 day; procedure, shortened: as §3
[22] = Toxicity against BALB/c-nu/nu mouse xenografted with human SW480 cells assessed as morphological changes in lung at 10 to 20 mg/kg, ip administered every 2 days for 18 days by H and E staining based analysis; format: organism-based; conditions: in vivo, 432 h, dose 10-20 mg/kg, time 18 day; procedure, shortened: as §3

**Q.** With `CCC(=O)Nc1cccc(Oc2nc(Nc3ccc(N4CCN(C)CC4)cc3)ncc2Cl)c1` as the molecule, how does the inhibition [1] read?
**A.** The inhibition was 82.5%.

**Q.** And the inhibition at 10 µM (U2OS [2])?
**A.** Its inhibition at 10 µM is 67.2%.

**Q.** And the Activity (HCT-116 [3])?
**A.** Its Activity is “Active”.

**Q.** What about the Activity (SW480 [4]) of the same molecule?
**A.** Its Activity is “Active”.

**Q.** And the inhibition (U2OS [5])?
**A.** The inhibition was “Dose-Dependent Effect”.

**Q.** And the Activity (HCT-116 [6])?
**A.** The Activity was “Active”.

**Q.** What about the Activity (SW480 [7]) of the same molecule?
**A.** Its Activity is “Active”.

**Q.** And the Activity (HCT-116 [8])?
**A.** The Activity was “Active”.

**Q.** And the Activity (HCT-116 [9])?
**A.** Its Activity is “Active”.

**Q.** And the Activity (SW480 [10])?
**A.** The Activity was “Active”.

**Q.** And the Activity (SW480 [11])?
**A.** Its Activity is “Active”.

**Q.** And the viability at 10 µM (U2OS [12])?
**A.** The viability at 10 µM was 81.6%.

**Q.** What about the Activity (U2OS [13]) of the same molecule?
**A.** The Activity was 12.9%.

**Q.** What about the viability at 10 µM (HCT-116 [14]) of the same molecule?
**A.** Its viability at 10 µM is 46%.

**Q.** And the Activity (HCT-116 [15])?
**A.** Its Activity is 10%.

**Q.** And the viability at 10 µM (SW480 [16])?
**A.** The viability at 10 µM was 69.8%.

**Q.** And the Activity (SW480 [17])?
**A.** The Activity was 10.8%.

**Q.** And the Activity (SW480 [18])?
**A.** The Activity was 3.3%.

**Q.** And the Activity (SW480 [19])?
**A.** The Activity was “Active”.

**Q.** What about the Activity [20] of the same molecule?
**A.** The Activity was “Non-Toxic”.

**Q.** And the Activity [21]?
**A.** Its Activity is “Non-Toxic”.

**Q.** And the Activity [22]?
**A.** The Activity was “Non-Toxic”.
